Experiments:
Rattus norvegicus [1] = organism: Rattus norvegicus; assay: Diuretic activity in rats; type: functional, Urine
In short: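 Male rats (~160 g) fasted 24 h, water withheld 1.5 h, both withheld during test. Gavage 25 mL/kg 0.9% saline with 0.5% carboxymethylcellulose containing compound at 40 mg/kg; urine collected 5 h in metabolism cages. Two-stage test, T/C urine volume per stage; active if product of stage T/Cs ≥3.34.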

Rattus norvegicus [2] = assay: Compound was tested for inhibition of RPAR administered perorally at 100 mg/kg dose; type: functional; conditions: route oral
In short: (§1)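 Male Wistar rats (180-200 g), 5-10/group, dosed orally (water with Tween-80 suspension) 1 h before iv sensitization with 1 mg bovine serum albumin; 24-h fasted. 60 min later subplantar challenge with 200 µg anti-BSA in left hindpaw. Paw swelling by mercury displacement plethysmography at 2 h post-challenge.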

Rattus norvegicus [3] = assay: Compound was tested for inhibition of RPAR administered perorally at 25 mg/kg dose; type: functional; conditions: route oral; in short: as §1
Rattus norvegicus [4] = assay: Compound was tested for inhibition of RPAR administered perorally at 50 mg/kg dose; type: functional; conditions: route oral; in short: as §1
Rattus norvegicus [5] = assay: Blood pressure change in rats after oral administration of 50 mg/kg dose after 24 hours; type: functional
In short: (§2)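 Restrained female Sprague–Dawley rats with indwelling aortic cannulas exteriorized at the nape; direct arterial pressure via transducer, mean pressure by electrical integration of phasic pressure. Readings before and 4 and 24 h after oral dosing (carboxymethylcellulose suspension, 10 mL/kg). Value is change in mean arterial pressure, averaged over two animals.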

Rattus norvegicus [6] = assay: Blood pressure change in rats after oral administration of 50 mg/kg dose after 4 hours; type: functional; in short: as §2
[7] = Potassium salt excretion in conscious rat at the dose of 0.3 mg/kg expressed as urinary excretion in treated rats/urinary excretion in control rats; type: ADME, organism-based, Urine; parameters: dose 0.3 mg/kg; conditions: in vivo
In short: (§3)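 Male rats (~160 g) fasted 24 h, water withheld 1.5 h; oral gavage of compound (0.3-100 mg/kg) in 25 mL/kg saline with 0.5% carboxymethylcellulose; 5 h urine collection in metabolism cages. Urine volume, Na+ and K+ (flame photometry) expressed as treated/control excretion ratio.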

[8] = Potassium salt excretion in conscious rat at the dose of 1.0 mg/kg expressed as urinary excretion in treated rats/urinary excretion in control rats; type: ADME, organism-based, Urine; parameters: dose 1 mg/kg; conditions: in vivo; in short: as §3
[9] = Potassium salt excretion in conscious rat at the dose of 10 mg/kg expressed as urinary excretion in treated rats/urinary excretion in control rats; type: ADME, organism-based, Urine; parameters: dose 10 mg/kg; conditions: in vivo; in short: as §3
[10] = Potassium salt excretion in conscious rat at the dose of 100 mg/kg expressed as urinary excretion in treated rats/urinary excretion in control rats; type: ADME, organism-based, Urine; parameters: dose 100 mg/kg; conditions: in vivo; in short: as §3
[11] = Potassium salt excretion in conscious rat at the dose of 3.0 mg/kg expressed as urinary excretion in treated rats/urinary excretion in control rats; type: ADME, organism-based, Urine; parameters: dose 3 mg/kg; conditions: in vivo; in short: as §3
[12] = Potassium salt excretion in conscious rat at the dose of 30 mg/kg expressed as urinary excretion in treated rats/urinary excretion in control rats; type: ADME, organism-based, Urine; parameters: dose 30 mg/kg; conditions: in vivo; in short: as §3
[13] = Sodium salt excretion in conscious rat at the dose of 0.3 mg/kg expressed as urinary excretion in treated rats/urinary excretion in control rats; type: ADME, organism-based, Urine; parameters: dose 0.3 mg/kg; conditions: in vivo; in short: as §3
[14] = Sodium salt excretion in conscious rat at the dose of 1.0 mg/kg expressed as urinary excretion in treated rats/urinary excretion in control rats; type: ADME, organism-based, Urine; parameters: dose 1 mg/kg; conditions: in vivo; in short: as §3
[15] = Sodium salt excretion in conscious rat at the dose of 10 mg/kg expressed as urinary excretion in treated rats/urinary excretion in control rats; type: ADME, organism-based, Urine; parameters: dose 10 mg/kg; conditions: in vivo; in short: as §3
[16] = Sodium salt excretion in conscious rat at the dose of 100 mg/kg expressed as urinary excretion in treated rats/urinary excretion in control rats; type: ADME, organism-based, Urine; parameters: dose 100 mg/kg; conditions: in vivo; in short: as §3
[17] = Sodium salt excretion in conscious rat at the dose of 3.0 mg/kg expressed as urinary excretion in treated rats/urinary excretion in control rats; type: ADME, organism-based, Urine; parameters: dose 3 mg/kg; conditions: in vivo; in short: as §3
[18] = Sodium salt excretion in conscious rat at the dose of 30 mg/kg expressed as urinary excretion in treated rats/urinary excretion in control rats; type: ADME, organism-based, Urine; parameters: dose 30 mg/kg; conditions: in vivo; in short: as §3
Rattus norvegicus [19] = assay: Compound was tested for urinary volume excretion in conscious rat at the dose of 0.3 mg/kg expressed as urinary excretion in treated rats/urinary excretion in control rats; type: ADME, organism-based, Urine; parameters: dose 0.3 mg/kg; conditions: in vivo; in short: as §3
Rattus norvegicus [20] = assay: Compound was tested for urinary volume excretion in conscious rat at the dose of 1.0 mg/kg expressed as urinary excretion in treated rats/urinary excretion in control rats; type: ADME, organism-based, Urine; parameters: dose 1 mg/kg; conditions: in vivo; in short: as §3
Rattus norvegicus [21] = assay: Compound was tested for urinary volume excretion in conscious rat at the dose of 10 mg/kg expressed as urinary excretion in treated rats/urinary excretion in control rats; type: ADME, organism-based, Urine; parameters: dose 10 mg/kg; conditions: in vivo; in short: as §3
Rattus norvegicus [22] = assay: Compound was tested for urinary volume excretion in conscious rat at the dose of 100 mg/kg expressed as urinary excretion in treated rats/urinary excretion in control rats; type: ADME, organism-based, Urine; parameters: dose 100 mg/kg; conditions: in vivo; in short: as §3
Rattus norvegicus [23] = assay: Compound was tested for urinary volume excretion in conscious rat at the dose of 3.0 mg/kg expressed as urinary excretion in treated rats/urinary excretion in control rats; type: ADME, organism-based, Urine; parameters: dose 3 mg/kg; conditions: in vivo; in short: as §3
Rattus norvegicus [24] = assay: Compound was tested for urinary volume excretion in conscious rat at the dose of 30 mg/kg expressed as urinary excretion in treated rats/urinary excretion in control rats; type: ADME, organism-based, Urine; parameters: dose 30 mg/kg; conditions: in vivo; in short: as §3

K+ excretion [7]: 1.1
K+ excretion [8]: 1
K+ excretion [9]: 1.7
K+ excretion [10]: 2.2
K+ excretion [11]: 1.3
K+ excretion [12]: 2.2
Na+ excretion [13]: 1
Na+ excretion [14]: 1.2
Na+ excretion [15]: 2.1
Na+ excretion [16]: 2.8
Na+ excretion [17]: 1.3
Na+ excretion [18]: 2.5
Urinary volume (Rattus norvegicus [19]): 1
Urinary volume (Rattus norvegicus [20]): 0.9
Urinary volume (Rattus norvegicus [21]): 2.3
Urinary volume (Rattus norvegicus [22]): 2.8
Urinary volume (Rattus norvegicus [23]): 1.4
Urinary volume (Rattus norvegicus [24]): 2.5
SMILES: Cn1c(N)nc(-c2ccccc2)c(Br)c1=O
Diuretic activity (Rattus norvegicus [1]): 5.52
inhibition in vivo at 100 mg/kg (Rattus norvegicus [2]): 74%
inhibition in vivo at 25 mg/kg (Rattus norvegicus [3]): 36%
inhibition in vivo at 50 mg/kg (Rattus norvegicus [4]): 64%
MABP change (Rattus norvegicus [5]): -7 mmHg
MABP change (Rattus norvegicus [6]): -12 mmHg
